Laboratory results from ChEMBL document CHEMBL3627671, “Novel derivatives of nitro-substituted salicylic acids: Synthesis, antimicrobial activity and cytotoxicity” (Bioorg Med Chem, 2015).
Converted amounts (≈) assume the structure as drawn.

Key:
Type in all cases: functional
[1] = tested on: Escherichia coli; assay: Antibacterial activity against Escherichia coli CCM4517 after 24 hrs by microdilution broth method; conditions: CCM4517, 24 h
In short: (§1)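 Mueller-Hinton broth microdilution (modified M07-A07), pH 7.4 (±0.2). Compounds dissolved in DMSO, tested at final 500 to 0.49 µmol/L. Inoculum in sterile water matched to 0.5 McFarland. Incubated in the dark, humid atmosphere, 35 °C, read at 24 and 48 h visually and at 540 nm. MIC taken as ≥95% growth reduction (IC95) versus control.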

[2] = tested on: Aspergillus fumigatus; assay: Antifungal activity against Aspergillus fumigatus 231 after 24 hrs by microdilution broth method; conditions: Aspergillus fumigatus, 231, 24 h
In short: (§2)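 CLSI M27-A3 broth microdilution in RPMI 1640 with glutamine, buffered to pH 7.0 with MOPS; DMSO diluent. Yeast inoculum 5 × 10^3 ± 0.2 CFU/mL. Moulds grown on Sabouraud agar 3–10 days before spore harvest, final inoculum 0.5-5 × 10^4 CFU/mL, checked in a Bürker chamber. Incubated dark, humid, 35 °C, read at 24 and 48 h visually and at 540 nm. MIC taken as ≥80% (yeasts) or ≥50% (filamentous) growth reduction versus control.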

[3] = tested on: Staphylococcus aureus; assay: Antibacterial activity against Staphylococcus aureus CCM 4516/08 after 48 hrs by microdilution broth method; conditions: CCM 4516/08, 48 h
[4] = tested on: Candida tropicalis; assay: Antifungal activity against Candida tropicalis 156 after 24 hrs by microdilution broth method; conditions: Candida tropicalis, 156, 24 h; in short: as §2
[5] = tested on: Mycobacterium kansasii; assay: Antimycobacterial activity against Mycobacterium kansasii 6509/96 after 21 days; conditions: 6509/96, 504 h
In short: (§3)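 Šula's semisynthetic medium micromethod at 37 °C, read after 7, 14 and 21 days. The 1.0 McFarland suspension was diluted 10^-4. MIC determined. 6509/96 is a clinical isolate.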

[6] = tested on: Enterococcus sp.; assay: Antibacterial activity against Enterococcus sp. J 14365/08 after 24 hrs by microdilution broth method; conditions: J 14365/08, 24 h; in short: as §1
[7] = tested on: Candida albicans; assay: Antifungal activity against Candida albicans ATCC 44859 after 48 hrs by microdilution broth method; conditions: ATCC 44859, 48 h; in short: as §2
[8] = tested on: Mycobacterium avium; assay: Antimycobacterial activity against Mycobacterium avium 330/80 after 14 days; conditions: 330/80, 336 h
[9] = tested on: Staphylococcus aureus; assay: Antibacterial activity against methicillin-resistant Staphylococcus aureus H 5996/08 after 24 hrs by microdilution broth method; conditions: H 5996/08, 24 h
[10] = tested on: Escherichia coli; assay: Antibacterial activity against Escherichia coli CCM4517 after 48 hrs by microdilution broth method; conditions: CCM4517, 48 h; in short: as §1
[11] = tested on: Staphylococcus aureus; assay: Antibacterial activity against Staphylococcus aureus CCM 4516/08 after 24 hrs by microdilution broth method; conditions: CCM 4516/08, 24 h
[12] = tested on: Trichophyton mentagrophytes; assay: Antifungal activity against Trichophyton mentagrophytes 445 after 48 hrs by microdilution broth method; conditions: Trichophyton mentagrophytes, 445, 48 h
[13] = tested on: Candida tropicalis; assay: Antifungal activity against Candida tropicalis 156 after 48 hrs by microdilution broth method; conditions: Candida tropicalis, 156, 48 h; in short: as §2
[14] = tested on: Staphylococcus epidermidis; assay: Antibacterial activity against Staphylococcus epidermidis H 6966/08 after 48 hrs by microdilution broth method; conditions: H 6966/08, 48 h; in short: as §1
[15] = tested on: Klebsiella pneumoniae; assay: Antibacterial activity against Klebsiella pneumoniae D 11750/08 after 48 hrs by microdilution broth method; conditions: D 11750/08, 48 h; in short: as §1
[16] = tested on: Mycobacterium kansasii; assay: Antimycobacterial activity against Mycobacterium kansasii 235/80 after 21 days; conditions: 235/80, 504 h; in short: as §3
[17] = tested on: Pseudomonas aeruginosa; assay: Antibacterial activity against Pseudomonas aeruginosa CCM 1961 after 48 hrs by microdilution broth method; conditions: CCM 1961, 48 h; in short: as §1
[18] = tested on: Pichia kudriavzevii; assay: Antifungal activity against Candida krusei E28 after 48 hrs by microdilution broth method; conditions: E28, 48 h; in short: as §2
[19] = tested on: Mycobacterium avium; assay: Antimycobacterial activity against Mycobacterium avium 330/80 after 21 days; conditions: 330/80, 504 h
[20] = tested on: Mycobacterium kansasii; assay: Antimycobacterial activity against Mycobacterium kansasii 235/80 after 14 days; conditions: 235/80, 336 h; in short: as §3
[21] = tested on: Mycobacterium tuberculosis; assay: Antimycobacterial activity against Mycobacterium tuberculosis H37Rv 331/88 after 14 days; conditions: H37Rv 331/88, 336 h
[22] = tested on: Mycobacterium kansasii; assay: Antimycobacterial activity against Mycobacterium kansasii 235/80 after 7 days; conditions: 235/80, 168 h; in short: as §3
[23] = tested on: Mycobacterium kansasii; assay: Antimycobacterial activity against Mycobacterium kansasii 6509/96 after 14 days; conditions: 6509/96, 336 h; in short: as §3
[24] = tested on: Lichtheimia corymbifera; assay: Antifungal activity against Absidia corymbifera 272 after 48 hrs by microdilution broth method; conditions: Lichtheimia corymbifera, 272, 48 h; in short: as §2
[25] = tested on: Staphylococcus epidermidis; assay: Antibacterial activity against Staphylococcus epidermidis H 6966/08 after 24 hrs by microdilution broth method; conditions: H 6966/08, 24 h; in short: as §1
[26] = tested on: Klebsiella pneumoniae; assay: Antibacterial activity against ESBL-positive Klebsiella pneumoniae J 14368/08 after 24 hrs by microdilution broth method; conditions: J 14368/08, 24 h; in short: as §1
[27] = tested on: Mycobacterium kansasii; assay: Antimycobacterial activity against Mycobacterium kansasii 6509/96 after 7 days; conditions: 6509/96, 168 h; in short: as §3
[28] = tested on: Nakaseomyces glabratus; assay: Antifungal activity against Candida glabrata 20/I after 24 hrs by microdilution broth method; in short: as §2
[29] = tested on: Candida albicans; assay: Antifungal activity against Candida albicans ATCC 44859 after 24 hrs by microdilution broth method; conditions: ATCC 44859, 24 h; in short: as §2
[30] = tested on: Klebsiella pneumoniae; assay: Antibacterial activity against ESBL-positive Klebsiella pneumoniae J 14368/08 after 48 hrs by microdilution broth method; conditions: J 14368/08, 48 h; in short: as §1
[31] = tested on: Lichtheimia corymbifera; assay: Antifungal activity against Absidia corymbifera 272 after 24 hrs by microdilution broth method; conditions: Lichtheimia corymbifera, 272, 24 h; in short: as §2
[32] = tested on: Trichophyton mentagrophytes; assay: Antifungal activity against Trichophyton mentagrophytes 445 after 24 hrs by microdilution broth method; conditions: Trichophyton mentagrophytes, 445, 24 h
[33] = tested on: Staphylococcus aureus; assay: Antibacterial activity against methicillin-resistant Staphylococcus aureus H 5996/08 after 48 hrs by microdilution broth method; conditions: H 5996/08, 48 h
[34] = tested on: Mycobacterium tuberculosis; assay: Antimycobacterial activity against Mycobacterium tuberculosis H37Rv 331/88 after 21 days; conditions: H37Rv 331/88, 504 h
[35] = tested on: Aspergillus fumigatus; assay: Antifungal activity against Aspergillus fumigatus 231 after 48 hrs by microdilution broth method; conditions: Aspergillus fumigatus, 231, 48 h; in short: as §2
[36] = tested on: Nakaseomyces glabratus; assay: Antifungal activity against Candida glabrata 20/I after 48 hrs by microdilution broth method; in short: as §2
[37] = tested on: Trichosporon asahii; assay: Antifungal activity against Trichosporon asahii 1188 after 24 hrs by microdilution broth method; conditions: Trichosporon asahii, 1188, 24 h; in short: as §2
[38] = tested on: Trichosporon asahii; assay: Antifungal activity against Trichosporon asahii 1188 after 48 hrs by microdilution broth method; conditions: Trichosporon asahii, 1188, 48 h; in short: as §2
[39] = tested on: Pichia kudriavzevii; assay: Antifungal activity against Candida krusei E28 after 24 hrs by microdilution broth method; conditions: E28, 24 h; in short: as §2
[40] = tested on: Klebsiella pneumoniae; assay: Antibacterial activity against Klebsiella pneumoniae D 11750/08 after 24 hrs by microdilution broth method; conditions: D 11750/08, 24 h; in short: as §1
[41] = tested on: Enterococcus sp.; assay: Antibacterial activity against Enterococcus sp. J 14365/08 after 48 hrs by microdilution broth method; conditions: J 14365/08, 48 h; in short: as §1
[42] = tested on: Pseudomonas aeruginosa; assay: Antibacterial activity against Pseudomonas aeruginosa CCM 1961 after 24 hrs by microdilution broth method; conditions: CCM 1961, 24 h; in short: as §1

With `O=C(Nc1cccc(I)c1)c1ccc([N+](=O)[O-])cc1O` the MIC [1] was > 500 µM, the MIC [2] was > 500 µM and the MIC [3] was 3.9 µM (≈ 1.5 µg/mL). For the same compound, the MIC [4] was > 500 µM, the MIC [5] was 16 µM (≈ 6.15 µg/mL) and the MIC [6] was > 500 µM. For the same compound, the MIC [7] was > 500 µM, the MIC [8] was 32 µM (≈ 12.3 µg/mL) and the MIC [9] was 3.9 µM (≈ 1.5 µg/mL). For the same compound, the MIC [10] was > 500 µM, the MIC [11] was 3.9 µM (≈ 1.5 µg/mL) and the MIC [12] was > 500 µM. The MIC [13] was > 500 µM, the MIC [14] was 15.6 µM (≈ 6 µg/mL) and the MIC [15] was > 500 µM. For the same compound, the MIC [16] was 16 µM (≈ 6.15 µg/mL), the MIC [17] was > 500 µM and the MIC [18] was > 500 µM. It also gave an MIC [19] of 62.5 µM (≈ 24 µg/mL), an MIC [20] of 16 µM (≈ 6.15 µg/mL) and an MIC [21] of 16 µM (≈ 6.15 µg/mL). The MIC [22] was 8 µM (≈ 3.07 µg/mL), the MIC [23] was 16 µM (≈ 6.15 µg/mL) and the MIC [24] was > 500 µM. The MIC [25] was 15.6 µM (≈ 6 µg/mL), the MIC [26] was > 500 µM and the MIC [27] was 16 µM (≈ 6.15 µg/mL). For the same compound, the MIC [28] was > 500 µM, the MIC [29] was > 500 µM and the MIC [30] was > 500 µM. For the same compound, the MIC [31] was > 500 µM, the MIC [32] was > 500 µM and the MIC [33] was 3.9 µM (≈ 1.5 µg/mL). For the same compound, the MIC [34] was 16 µM (≈ 6.15 µg/mL), the MIC [35] was > 500 µM and the MIC [36] was > 500 µM. The MIC [37] was > 500 µM, the MIC [38] was > 500 µM and the MIC [39] was > 500 µM. The MIC [40] was > 500 µM, the MIC [41] was > 500 µM and the MIC [42] was > 500 µM.
In the case of `O=C(Nc1cccc(Br)c1)c1ccc([N+](=O)[O-])cc1O`, the MIC [1] is reported as 500 µM (≈ 169 µg/mL), the MIC [2] is reported as > 500 µM and the MIC [3] is reported as 3.9 µM (≈ 1.31 µg/mL). The MIC [4] was > 500 µM, the MIC [5] was 16 µM (≈ 5.39 µg/mL) and the MIC [6] was 500 µM (≈ 169 µg/mL). The MIC [7] was > 500 µM, the MIC [8] was 32 µM (≈ 10.8 µg/mL) and the MIC [9] was 3.9 µM (≈ 1.31 µg/mL). The MIC [10] was > 500 µM, the MIC [11] was 3.9 µM (≈ 1.31 µg/mL) and the MIC [12] was 250 µM (≈ 84.3 µg/mL). The MIC [13] was > 500 µM, the MIC [14] was 3.9 µM (≈ 1.31 µg/mL) and the MIC [15] was 500 µM (≈ 169 µg/mL). The MIC [16] was 16 µM (≈ 5.39 µg/mL), the MIC [17] was > 500 µM and the MIC [18] was 250 µM (≈ 84.3 µg/mL). It also gave an MIC [19] of 62.5 µM (≈ 21.1 µg/mL), an MIC [20] of 16 µM (≈ 5.39 µg/mL) and an MIC [21] of 16 µM (≈ 5.39 µg/mL). The MIC [22] was 8 µM (≈ 2.7 µg/mL), the MIC [23] was 16 µM (≈ 5.39 µg/mL) and the MIC [24] was 500 µM (≈ 169 µg/mL). The MIC [25] was 3.9 µM (≈ 1.31 µg/mL), the MIC [26] was 500 µM (≈ 169 µg/mL) and the MIC [27] was 16 µM (≈ 5.39 µg/mL). For the same compound, the MIC [28] was > 500 µM, the MIC [29] was > 500 µM and the MIC [30] was 500 µM (≈ 169 µg/mL). It also gave an MIC [31] of 250 µM (≈ 84.3 µg/mL), an MIC [32] of 62.5 µM (≈ 21.1 µg/mL) and an MIC [33] of 3.9 µM (≈ 1.31 µg/mL). For the same compound, the MIC [34] was 16 µM (≈ 5.39 µg/mL), the MIC [35] was > 500 µM and the MIC [36] was > 500 µM. The MIC [37] was 31.2 µM (≈ 10.5 µg/mL), the MIC [38] was 125 µM (≈ 42.1 µg/mL) and the MIC [39] was 62.5 µM (≈ 21.1 µg/mL). For the same compound, the MIC [40] was 500 µM (≈ 169 µg/mL), the MIC [41] was 500 µM (≈ 169 µg/mL) and the MIC [42] was > 500 µM.
